The target in experiment [1] is T1, Inosine-5'-monophosphate dehydrogenase 2 (Homo sapiens, UniProt P12268). Nature of the experiment: Inhibition of human recombinant type II Inosine Monophosphate Dehydrogenase. at pH 8.0. In short, it runs like this: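 Recombinant human type II IMPDH (12.5-25 pmol) in 0.1 M Tris-HCl pH 8.0, 0.1 M KCl, 3 mM EDTA, 100 μg/mL BSA. […] IC50 fitted with a Hill equation, fractional activity = V0/[(I/IC50)^n + 1].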

The species named for experiment [2] is Homo sapiens. Nature of the experiment: Inhibition of human Lymphocyte proliferation. The IC50 values were determined by interpolation using the cubic spline determination at 10 uM. The format is functional. The procedure, abridged:
(§1)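 Human PBMC are isolated on Ficoll from heparinized blood and plated at 2 × 10^5 cells/well in RPMI-1640 with 5% FCS. Cells are stimulated with PHA (10 μg/mL final) and given compound at time 0, at 4-6 concentrations between 0.001 and 20 μM (tested to 10 μM). Cultures run in quadruplicate for 72 h at 37 °C, 7% CO2, with [3H]thymidine (0.5 μCi/well) for the last 6 h. IC50 by cubic-spline interpolation of the means.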

Experiment [3] has as its target T1, Inosine-5'-monophosphate dehydrogenase 2. Nature of the experiment: Inhibition of human recombinant type II Inosine Monophosphate Dehydrogenase at 100 uM. The procedure, abridged: (§2)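 Reactions are run either at pH 7.4 (0.1 M K phosphate, 0.5 M KCl, 3 mM EDTA, 10 μg/mL BSA) or at pH 8.0 (0.1 M Tris-HCl, 0.1 M KCl, 3 mM EDTA, 100 μg/mL BSA). DMSO ≤10%, compounds tested up to 100 μM. IC50 from fit of fractional activity = V0/[(I/IC50)^n + 1].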

The species entered for experiment [4] is Homo sapiens. Nature of the experiment: Inhibition of human Lymphocyte proliferation. The IC50 values were determined by interpolation using cubic spline determination. The format is functional. The procedure, abridged:
as §1

Experiment [5] has as its target T1, Inosine-5'-monophosphate dehydrogenase 2. Nature of the experiment: Inhibition of human recombinant inosine monophosphate dehydrogenase type II. The procedure, abridged:
as §2

The subject of experiment [6] is Mus musculus. Nature of the experiment: Tested for the inhibition of murine PFC response at 100 mg/kg dose. The experiment is classed as functional.

Consider `C/C(=C\Cc1cc(C)c2c(c1O)C(=O)OC2)CCC(=O)O`, for which, in experiment [1], the IC50 was 6960 nM.
Consider `COc1cc2c(c(O)c1C/C=C(\C)CCC(=O)O)C(=O)OC2`, for which the half-inhibitory concentration (IC50) in experiment [1] is 515 nM.
For the compound `COc1c(C)c(C)c(Cl)c(Cl)c1C/C=C(\C)CCC(=O)O`, the results for the 50% inhibitory concentration (IC50) in experiment [2] and in experiment [3] were greater than 10000 nM and 557 nM, respectively.
On to `COc1c(C)c(C)c(Cl)c(N)c1C/C=C(\C)CCC(=O)O`, for which the IC50 in experiment [4] worked out at 4100 nM; in experiment [5], 489 nM. In addition, the inhibition in vivo at 100 mg/kg in experiment [6] was 42%.
In the case of `COc1c(C)c2c(c(O)c1C/C=C(\C)CCC(=O)O)C(=O)SC2`, the concentration for half-maximal inhibition (IC50) turned out to be 1700 nM in experiment [4] and 121 nM in experiment [5].
Turning to `COc1c(C)c2c(c(O)c1C/C=C(\C)CCC(=O)O)C(=O)NC2`, the IC50 turned out to be 244 nM in experiment [1] and 1500 nM in experiment [4].
On to `C/C(=C\Cc1c(C)c(C)c(C)c([N+](=O)[O-])c1O)CCC(=O)O`, for which the half-inhibitory concentration (IC50) in experiment [4] was 3200 nM; in experiment [5], 289 nM.
`COc1c(Br)c2c(c(O)c1C/C=C(\C)CCC(=O)O)C(=O)OC2`: the concentration for half-maximal inhibition (IC50) in experiment [1] came to 975 nM; in experiment [4], 4000 nM.
Take `COc1c(C)c2c(c(O)c1C/C=C(\C)CCC(=O)O)C(=O)OCC2`: the IC50 stood at 644 nM in experiment [1] and 8600 nM in experiment [4].
With `CCc1c2c(c(O)c(C/C=C(\C)CCC(=O)O)c1OC)C(=O)OC2`, the results for the IC50 in experiment [1] and in experiment [4] were 410 nM and 3000 nM, respectively.
As to `COc1c(C)c(C)c(Br)c(N)c1C/C=C(\C)CCC(=O)O`, the IC50 in experiment [4] was found to be 4100 nM; in experiment [5], 462 nM. This compound also gave an inhibition in vivo at 100 mg/kg in experiment [6] of 30%.
In the case of `COc1c(C)c(C)c([N+](=O)[O-])c(Cl)c1C/C=C(\C)CCC(=O)O`, the IC50 was greater than 10000 nM in experiment [2] and 1800 nM in experiment [3].
In the case of `COc1c(C)c(C)c(C#N)c(Cl)c1C/C=C(\C)CCC(=O)O`, the IC50 was greater than 10000 nM in experiment [2] and 681 nM in experiment [3].
With `C/C(=C\Cc1c(C)c(C)c(C)c(Br)c1O)CCC(=O)O`, the results for the IC50 in experiment [4] and in experiment [5] were 1650 nM and 620 nM, respectively.
As to `COc1c(C)c(C)c(I)c(O)c1C/C=C(\C)CCC(=O)O`, the concentration for half-maximal inhibition (IC50) in experiment [4] is 4900 nM; in experiment [5], 592 nM.
With `COc1c(C)c(C)c(F)c(Cl)c1C/C=C(\C)CCC(=O)O`, the half-inhibitory concentration (IC50) in experiment [2] was greater than 10000 nM; in experiment [3], 11800 nM.
As to `COc1c(C/C=C(\C)CCC(=O)O)cc(SC)c(C)c1C`, the IC50 in experiment [2] was greater than 10000 nM; in experiment [3] it was 52300 nM.
Turning to `COc1c(C)c(C)c(F)c(F)c1C/C=C(\C)CCC(=O)O`, the values for the IC50 in experiment [2] and in experiment [3] were greater than 10000 nM and 1380 nM, respectively.
Take `COc1c(C)c2c(c(O)c1C/C=C(\C)CCC(=O)O)C(=O)CC2`: the IC50 turned out to be 830 nM in experiment [4] and 140 nM in experiment [5].
In the case of `COc1c(C/C=C(\C)CCC(=O)O)cc(Cl)c(C)c1C`, the concentration for half-maximal inhibition (IC50) is 6700 nM in experiment [4] and 537 nM in experiment [5].
Take `C=Cc1c(C)c2c(c(O)c1C/C=C(\C)CCC(=O)O)C(=O)OC2`: the IC50 in experiment [4] came out at 93 nM; in experiment [5], 8.51 nM.
With `COc1c(C)c(C)c(C#N)c(O)c1C/C=C(\C)CCC(=O)O`, the results for the IC50 in experiment [4] and in experiment [5] were 1700 nM and 534 nM, respectively.
Take `C/C(=C\Cc1c(O)c2c(c(C)c1-c1ccccc1)COC2=O)CCC(=O)O`: the IC50 in experiment [4] turned out to be 2800 nM; in experiment [5], 130 nM.
For the compound `COc1c(C/C=C(\C)CCC(=O)O)cc([N+](=O)[O-])c(C)c1C`, the concentration for half-maximal inhibition (IC50) in experiment [4] worked out at 9500 nM; in experiment [5], 1220 nM.
For `C/C(=C\Cc1c(O)c2c(c(C)c1C(N)=O)COC2=O)CCC(=O)O` the same measures were greater than 10000 nM and 231 nM.
Turning to `C/C(=C\Cc1c(C)c(C)c(C)c(Cl)c1O)CCC(=O)O`, the IC50 was 360 nM in experiment [4] and 69.3 nM in experiment [5].
As for `COc1c(C)c(C)cc(Cl)c1C/C=C(\C)CCC(=O)O`, the IC50 in experiment [2] was greater than 10000 nM; in experiment [3], 18800 nM.
For the compound `COc1c(C/C=C(\C)CCC(=O)O)cc(Br)c(C)c1C`, the IC50 is greater than 10000 nM in experiment [2] and 795 nM in experiment [3].
Regarding `COc1c(C)c(C)c(C)c(O)c1C/C=C(\C)CCC(=O)O`, the IC50 worked out at 3700 nM in experiment [4] and 959 nM in experiment [5].
For the compound `C/C(=C\Cc1c(O)c(C)c2c(c1O)C(=O)OC2)CCC(=O)O`, the half-inhibitory concentration (IC50) in experiment [4] was greater than 10000 nM; in experiment [5], 87.7 nM.
For `COc1c(C)c(C)c(Br)c(Cl)c1C/C=C(\C)CCC(=O)O`, the IC50 was greater than 10000 nM in experiment [2] and 1040 nM in experiment [3].
For the compound `C/C(=C\Cc1c(C)c(C)c(C)c(Br)c1N)CCC(=O)O`, in experiment [5], the IC50 worked out at 763 nM.
On to `COc1c(C)c(C)cc(O)c1C/C=C(\C)CCC(=O)O`, for which the half-maximal inhibitory concentration (IC50) in experiment [5] is 51800 nM.
Consider `C/C(=C\Cc1c(N)cc(C)c(C)c1C)CCC(=O)O`, for which the IC50 in experiment [5] worked out at 90800 nM.
With `COc1c(C)c(C)c(C#N)c(N)c1C/C=C(\C)CCC(=O)O`, the IC50 in experiment [4] is 4100 nM; in experiment [5], 14800 nM.
For `COc1c(C)c(C)c(F)c(O)c1C/C=C(\C)CCC(=O)O` the same measures were 4100 nM and 1080 nM.
For `C/C(=C\Cc1c(O)c2c(c(C)c1C1CC1)COC2=O)CCC(=O)O`, the IC50 was found to be 340 nM in experiment [4] and 50.7 nM in experiment [5].
Take `COc1c(C)c(C)c(C=O)c(O)c1C/C=C(\C)CCC(=O)O`: the half-inhibitory concentration (IC50) was found to be 10000 nM in experiment [4] and 1120 nM in experiment [5].
On to `COc1c(C)c2c(c(O)c1C/C=C(\C)CCC(=O)O)C(=O)OC2C` (stereo not drawn), for which the half-inhibitory concentration (IC50) came to 420 nM in experiment [1] and 600 nM in experiment [4].
In the case of `COc1c(C/C=C(\C)CCC(=O)O)cc(N)c(C)c1C`, the IC50 in experiment [5] worked out at 17000 nM.
`COc1c(C/C=C(\C)CCC(=O)O)c(O)c2c(c1C(N)=O)COC2=O`: the 50% inhibitory concentration (IC50) was greater than 100000 nM in experiment [1] and greater than 10000 nM in experiment [4].
In the case of `COc1c(C)c(C)c([N+](=O)[O-])c(N)c1C/C=C(\C)CCC(=O)O`, the half-inhibitory concentration (IC50) was found to be 2800 nM in experiment [4] and 465 nM in experiment [5].
`COc1c(C)c(C)c(Cl)c(F)c1C/C=C(\C)CCC(=O)O`: the IC50 worked out at 7500 nM in experiment [4] and 437 nM in experiment [5]. In addition, in experiment [6], 100 mg/kg produced 0% inhibition in vivo.
As to `COc1c(C/C=C(\C)CCC(=O)O)cc(O)c(C)c1C`, the half-maximal inhibitory concentration (IC50) in experiment [3] is greater than 100000 nM.
Consider `COc1c(C)c(C)c(Cl)c(C)c1C/C=C(\C)CCC(=O)O`, for which the IC50 is greater than 10000 nM in experiment [2] and 1700 nM in experiment [3].
In the case of `CCOc1c(C)c2c(c(O)c1C/C=C(\C)CCC(=O)O)C(=O)OC2`, the results for the IC50 in experiment [1] and in experiment [4] were 89.8 nM and 430 nM, respectively.
As for `COc1c(C/C=C(\C)CCC(=O)O)cc(C#N)c(C)c1C`, the IC50 in experiment [5] is 1600 nM.
Consider `C/C(=C\Cc1c(O)c2c(c(C)c1C#N)COC2=O)CCC(=O)O`, for which the 50% inhibitory concentration (IC50) in experiment [4] was greater than 10000 nM; in experiment [5], 15500 nM.
Take `COc1c(C)c(C)c(O)c(Cl)c1C/C=C(\C)CCC(=O)O`: the 50% inhibitory concentration (IC50) in experiment [2] was greater than 10000 nM; in experiment [3], 2880 nM.
Regarding `COc1c(C)c(C)c([N+](=O)[O-])c(O)c1C/C=C(\C)CCC(=O)O`, the IC50 in experiment [5] came out at 184 nM.
Consider `COc1c(C)c(C)c(Br)c(O)c1C/C=C(\C)CCC(=O)O`, for which the concentration for half-maximal inhibition (IC50) came out at 280 nM in experiment [4] and 36.7 nM in experiment [5]. This compound yielded an inhibition in vivo at 100 mg/kg in experiment [6] of 5%.
With `COc1c(C)c(C)c(OC)c(C/C=C(\C)CCC(=O)O)c1O`, the 50% inhibitory concentration (IC50) in experiment [5] was found to be 11900 nM.
For `COc1cc(C/C=C(\C)CCC(=O)O)c(OC)c(C)c1C`, the 50% inhibitory concentration (IC50) in experiment [5] was found to be 50000 nM.
On to `COc1c(C#N)c2c(c(O)c1C/C=C(\C)CCC(=O)O)C(=O)OC2`, for which the half-inhibitory concentration (IC50) is greater than 100000 nM in experiment [1] and greater than 10000 nM in experiment [4].
Regarding `COc1c(C/C=C(\C)CCC(=O)O)cc(S(C)=O)c(C)c1C` (stereo not drawn), the results for the IC50 in experiment [2] and in experiment [3] were greater than 10000 nM and greater than 100000 nM, respectively.

(Values after ChEMBL document CHEMBL1129445 (J Med Chem, 1996).)
